Calls of active or inactive are those of the source.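 The calls were made as follows, unless noted: active = GFP response above 150% of the DMSO level; inconclusive = fewer than 70 events counted for a yeast strain; inactive = the rest.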
Key:
[1] = RPL19A-GFP modulators, yeast TOR pathway, confirmation, cell-based, S. cerevisiae, flow cytometry, cherry picks, mother/daughter gates (AID 2270;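 active = GFP response below 50% of the DMSO control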); conditions: S. cerevisiae RPL19A-GFP strain, 3 h, at 10 µM, stronger effect = lower value, 100 = same GFP as DMSO wells
[2] = LAP4-GFP expression modulators in yeast, confirmation, cell-based, cherry picks, flow cytometry, mother/daughter gates (AID 2271;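 active = GFP response above 150% of the DMSO control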;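 also: ratio of sample to DMSO plate mean so 100% equals DMSO level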); conditions: S. cerevisiae LAP4-GFP strain, 3 h, at 10 µM, stronger effect = higher value, 100 means same as DMSO control
In short: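 Test system: GFP-fusion yeast strain. Medium: synthetic complete (SC) yeast growth medium. Timing: 3 h treatment at 30 °C with rotation. Measured by: GFP by flow cytometry. Control set: positive rapamycin (400 ng/mL), negative DMSO.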

[3] = modulators of MEP2-GFP levels in yeast, confirmation, S. cerevisiae, flow cytometry GFP, cherry picks (AID 2272;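 active = GFP response above 150% of the DMSO control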;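 also: ratio of well signal to plate DMSO mean so 100% equals DMSO level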); conditions: S. cerevisiae MEP2-GFP strain, 3 h, at 10 µM, stronger effect = higher value
[4] = AGP1-GFP expression modulators, hit retest, confirmation, cell-based, flow cytometry, S. cerevisiae, cherry picks (AID 2273);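 also: median GFP channel fluorescence over the whole cell population gate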; conditions: S. cerevisiae AGP1-GFP strain, 3 h, at 10 µM
[5] = modulators of CIT2-GFP expression in yeast, confirmation, S. cerevisiae, GFP fusion, cherry picks, mother/daughter gates (AID 2274); conditions: S. cerevisiae CIT2-GFP strain, flow cytometry, 3 h, at 10 µM, stronger effect = higher value
[6] = measured here: daughter cell gate
[7] = measured here: mother cell gate
[8] = measured here: daughter cell gate response
[9] = measured here: mother cell gate response

| Structure (SMILES) | GFP response vs DMSO [1] | GFP response vs DMSO [1, 6] [%] | GFP response vs DMSO [1, 7] [%] | GFP response relative to DMSO [2] | GFP response relative to DMSO [2, 8] [%] | GFP response relative to DMSO [2, 9] [%] | GFP response vs DMSO [3] | GFP response, % of DMSO [4] | GFP response, % of DMSO [5] | GFP response, % of DMSO [5, 6] [%] | GFP response, % of DMSO [5, 7] [%] |
| --- | --- | --- | --- | --- | --- | --- | --- | --- | --- | --- | --- |
| CCOC(=O)CS(=O)(=O)c1nc(-c2ccccc2)cc(C(F)(F)F)n1 | 101% (inactive) | 105 | 96.2 | 204% (active) | 192 | 206 | 130% (inactive) | 110% (inactive) | 110% (inactive) | 110 | 101 |
| Cc1cccc2nc(-c3cccnc3)c(NCCC(C)C)n12 | 98.8% (inactive) | 99.8 | 99.6 | 89% (inactive) | 89.5 | 92.1 | 107% (inactive) | 98.5% (inactive) | 96.5% (inactive) | 99.7 | 94.4 |
| c1ccc(-c2n[nH]c3ccccc23)cc1 | 98.4% (inactive) | 97.1 | 97.6 | 101% (inactive) | 101 | 98.3 | 96.2% (inactive) | 92.1% (inactive) | 96.9% (inactive) | 97.2 | 97.3 |
| Clc1ccc(-n2nnnc2Sc2ncnc3sccc23)cc1 | 100% (inactive) | 98.4 | 98.8 | 131% (inactive) | 123 | 130 | 131% (inactive) | 115% (inactive) | 106% (inactive) | 105 | 105 |
| COc1ccc(OC(=O)c2cccc(S(=O)(=O)N3CCCC3)c2)cc1 | 96.6% (inactive) | 95.4 | 96.1 | 90.2% (inactive) | 91.2 | 89.7 | 105% (inactive) | 96.4% (inactive) | 103% (inactive) | 103 | 101 |
| CCOC(=O)Cc1csc(NC(=O)c2sc3nc4c(C)cc(C)cc4cc3c2N)n1 | 104% (inactive) | 96.7 | 97.7 | 84.2% (inactive) | 89.5 | 92.1 | 109% (inactive) | 97.2% (inactive) | 115% (inactive) | 110 | 118 |
| O=C1c2ccsc2SCCN1Cc1cccc(Cl)c1 | 95.4% (inactive) | 92.6 | 95.8 | 108% (inactive) | 104 | 110 | 98.3% (inactive) | 98.7% (inactive) | 99.7% (inactive) | 99.1 | 101 |
| COc1ccc2cc(-c3cc(C(=O)O)c4ccccc4n3)ccc2c1 | 98.6% (inactive) | 95.9 | 98.2 | 99.8% (inactive) | 100 | 101 | 107% (inactive) | 96.5% (inactive) | 145% (inactive) | 128 | 152 |
| O=C(CCC(F)(F)F)N1CCC(CO)(CCc2ccccc2)CC1 | 102% (inactive) | 99.8 | 102 | 91.4% (inactive) | 95.6 | 92.1 | 102% (inactive) | 101% (inactive) | 107% (inactive) | 106 | 106 |
| CCc1nnc(NC(=O)c2nc(S(=O)(=O)Cc3cccc(C)c3)ncc2Cl)s1 | 93.9% (inactive) | 93.1 | 92.7 | 105% (inactive) | 102 | 102 | 104% (inactive) | 105% (inactive) | 99.3% (inactive) | 100 | 98 |
| COc1ccc2c(c1)C=Cc1ccccc1O2 | 98.4% (inactive) | 97.6 | 99.5 | 99.2% (inactive) | 99.2 | 99.3 | 98.3% (inactive) | 95.6% (inactive) | 104% (inactive) | 106 | 102 |
| CN1CCN(C(c2ccc(C(F)(F)F)cc2)c2ccc3cccnc3c2O)CC1 (stereo unspecified) | 93.6% (inactive) | 87.3 | 86.7 | 216% (active) | 190 | 218 | 109% (inactive) | 87.4% (inactive) | 97.3% (inactive) | 95.6 | 94.4 |
| Cc1cccc(NC(=O)/C(C#N)=C/c2ccccc2Cl)n1 | 91.2% (inactive) | 91 | 86.6 | 147% (inactive) | 133 | 145 | 153% (inactive) | 109% (inactive) | 112% (inactive) | 117 | 103 |
| Cc1ccc(C(=O)N2c3ccccc3NC(=O)C2C)cc1 (stereo unspecified) | 99.9% (inactive) | 98.1 | 100 | 102% (inactive) | 98.7 | 105 | 100% (inactive) | 100% (inactive) | 97.8% (inactive) | 94.8 | 98.7 |
| N/C(Cc1ccc(Cl)cc1Cl)=N\OC(=O)c1ccccc1 | 99.2% (inactive) | 86.3 | 89.4 | 222% (active) | 145 | 213 | 125% (inactive) | 105% (inactive) | 181% (active) | 117 | 157 |
| CCC(=O)Nc1nc(C)c(-c2csc(Nc3cccc(C(=O)O)c3)n2)s1 | 97.3% (inactive) | 97.8 | 97.3 | 85.8% (inactive) | 89.8 | 87.3 | 101% (inactive) | 94.8% (inactive) | 100% (inactive) | 101 | 100 |

| Structure (SMILES) | GFP response vs DMSO [1] | GFP response vs DMSO [1, 6] [%] | GFP response vs DMSO [1, 7] [%] | GFP response relative to DMSO [2] | GFP response relative to DMSO [2, 8] [%] | GFP response relative to DMSO [2, 9] [%] | GFP response vs DMSO [3] | GFP response, % of DMSO [4] | GFP response, % of DMSO [5] | GFP response, % of DMSO [5, 6] [%] | GFP response, % of DMSO [5, 7] [%] |
| --- | --- | --- | --- | --- | --- | --- | --- | --- | --- | --- | --- |
| CCCc1cc(=O)n(-c2nc3ccccc3s2)[nH]1 | 102% (inactive) | 102 | 101 | 101% (inactive) | 101 | 99.4 | 99% (inactive) | 104% (inactive) | 97.3% (inactive) | 97.4 | 96.8 |
| CC1CN(c2nnnn2-c2ccccc2)CC(C)O1 (stereo unspecified) | 99% (inactive) | 99.1 | 99.8 | 102% (inactive) | 101 | 100 | 96.2% (inactive) | 100% (inactive) | 101% (inactive) | 103 | 99.7 |
| CC(=O)Nc1ccc(NC(=O)c2oc3cc(C)c(C)cc3c2C)cc1 | 99% (inactive) | 96.4 | 99.4 | 99.2% (inactive) | 99.2 | 98.3 | 102% (inactive) | 102% (inactive) | 101% (inactive) | 99.1 | 98.5 |
| Cc1ccc(N2CCN(C(=O)c3ccccc3)CC2)c(C)c1 | 99% (inactive) | 99.4 | 99.5 | 95.4% (inactive) | 94.4 | 94 | 98.3% (inactive) | 94.3% (inactive) | 107% (inactive) | 106 | 106 |
| Cc1cccc(CS(=O)(=O)c2ncc(Cl)c(C(=O)NCc3ccc4c(c3)OCO4)n2)c1 | 99.7% (inactive) | 99 | 102 | 90.2% (inactive) | 91 | 91.1 | 102% (inactive) | 98.7% (inactive) | 107% (inactive) | 105 | 108 |
| COc1ccc(/C=C/C(=O)c2ccc(Cl)cc2)c(OC)c1 | 97.6% (inactive) | 98.9 | 96.1 | 104% (inactive) | 102 | 106 | 100% (inactive) | 90.2% (inactive) | 99.7% (inactive) | 99.1 | 97.3 |
| CCOc1ccc(CNC(=O)CCC(=O)N2Cc3cccc(OC)c3Oc3ncccc32)cc1 | 98.2% (inactive) | 98.6 | 99.8 | 97.9% (inactive) | 99.2 | 96.1 | 100% (inactive) | 96.6% (inactive) | 101% (inactive) | 101 | 99.7 |
| Cc1ccc(N2CCN(C(=O)c3ccccc3Br)CC2)c(C)c1 | 100% (inactive) | 97.6 | 101 | 95.4% (inactive) | 92.8 | 96.1 | 98.3% (inactive) | 92.1% (inactive) | 96.9% (inactive) | 97.2 | 96.1 |
| COc1cc(/C=C2\N=C(c3ccccc3)OC2=O)ccc1OCc1c(C)no[n+]1[O-] | 103% (inactive) | 101 | 103 | 96.5% (inactive) | 97.9 | 96.5 | 104% (inactive) | 97.5% (inactive) | 99.3% (inactive) | 100 | 96.8 |
| CCCCOc1cccc(/C=C(\C#N)C(=O)NC2CC2)c1 | 93.5% (inactive) | 92.1 | 92.5 | 117% (inactive) | 114 | 116 | 113% (inactive) | 92.7% (inactive) | 99.7% (inactive) | 99.1 | 96.1 |
| Oc1ccc(Cl)cc1-c1cc(-c2ccco2)[nH]n1 | 103% (inactive) | 100 | 104 | 95% (inactive) | 94.1 | 96.2 | 109% (inactive) | 88.2% (inactive) | 102% (inactive) | 99.7 | 101 |
| COC(CNC(=O)c1ccc2c3c(onc13)-c1ccccc1C2=O)OC | 99.9% (inactive) | 103 | 95.8 | 188% (active) | 170 | 189 | 120% (inactive) | 86% (inactive) | 91.3% (inactive) | 98.1 | 83.7 |
| COc1ccc(-c2nc(N)n(C(C)=O)n2)cc1 | 103% (inactive) | 102 | 104 | 95% (inactive) | 97.2 | 95.2 | 102% (inactive) | 97.4% (inactive) | 110% (inactive) | 110 | 111 |
| COc1ccc(C2CC(=O)C(C(c3ccc(O)cc3)C3C(=O)CC(c4ccc(OC)cc4)CC3=O)C(=O)C2)cc1 (stereo unspecified) | 100% (inactive) | 101 | 101 | 93.7% (inactive) | 92 | 92 | 96.6% (inactive) | 101% (inactive) | 110% (inactive) | 110 | 109 |
| CC(C)c1nnc(NC(=O)c2nc(S(=O)(=O)Cc3ccccc3F)ncc2Cl)s1 | 98.4% (inactive) | 97.8 | 99.2 | 108% (inactive) | 107 | 107 | 110% (inactive) | 101% (inactive) | 102% (inactive) | 102 | 100 |
